In ChEMBL document CHEMBL2176935, “Discovery and lead optimization of a novel series of CC chemokine receptor 1 (CCR1)-selective piperidine antagonists via parallel synthesis” (J Med Chem, 2012):

Target: T1, C-C chemokine receptor type 1 (Homo sapiens, UniProt P32246)
T1 sequence (P32246 whole entry): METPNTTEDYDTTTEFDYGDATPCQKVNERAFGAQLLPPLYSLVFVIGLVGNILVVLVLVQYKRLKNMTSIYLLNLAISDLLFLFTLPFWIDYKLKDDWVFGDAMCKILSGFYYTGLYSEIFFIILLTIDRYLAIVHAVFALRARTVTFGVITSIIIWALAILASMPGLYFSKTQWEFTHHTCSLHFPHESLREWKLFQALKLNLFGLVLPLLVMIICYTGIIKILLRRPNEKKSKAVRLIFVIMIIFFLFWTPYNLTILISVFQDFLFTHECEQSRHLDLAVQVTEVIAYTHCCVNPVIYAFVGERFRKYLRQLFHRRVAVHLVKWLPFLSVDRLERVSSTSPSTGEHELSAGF
Test: Displacement of [125I]MIP-1alpha from CCR1 in human THP1 cells
Type: cell-based, THP-1
Procedure, shortened: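 THP-1 cells, 1 × 105, mixed with WGA PS SPA beads in RPMI 1640 (no phenol red) with 50 mM HEPES, 5 mM MgCl2, 1 mM CaCl2, 0.1% BSA. Compound in 3-fold dilutions, 8 μM to 140 pM final. [125I]-MIP-1α at 0.1 nM final. Incubated 12 h at room temperature, imaged by LEADseeker. Duplicates; IC50 from four-parameter logistic fit after nonspecific correction.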

IC50 [nM] | Compound
45 | CC(C)[C@@H](NC(=O)Cc1cccc(Cl)c1)C(=O)N1CCC(c2ccc(Cl)cc2)CC1
13 | CC(C)[C@@H](NC(=O)Cc1ccccc1F)C(=O)N1CCC(c2ccc(Cl)cc2)CC1
44 | CC(C)[C@@H](NC(=O)Cc1cccc(F)c1)C(=O)N1CCC(c2ccc(Cl)cc2)CC1
115 | CC(C)[C@@H](NC(=O)Cc1ccc(Cl)cc1)C(=O)N1CCC(c2ccc(Cl)cc2)CC1
140 | Cc1ccc(CC(=O)N[C@@H](C(=O)N2CCC(c3ccc(Cl)cc3)CC2)C(C)C)cc1
19 | Cc1ccccc1CCC(=O)N[C@@H](C(=O)N1CCC(c2ccc(Cl)cc2)CC1)C(C)C
22 | Cc1cccc(CCC(=O)N[C@@H](C(=O)N2CCC(c3ccc(Cl)cc3)CC2)C(C)C)c1
18 | CC(C)[C@@H](NC(=O)CCc1ccccc1F)C(=O)N1CCC(c2ccc(Cl)cc2)CC1
70 | CC(C)[C@@H](NC(=O)CCc1ccc(F)cc1)C(=O)N1CCC(c2ccc(Cl)cc2)CC1
105 | Cc1ccc(CCC(=O)N[C@@H](C(=O)N2CCC(c3ccc(Cl)cc3)CC2)C(C)C)cc1
18 | CC(C)[C@@H](NC(=O)c1nc2ccccc2s1)C(=O)N1CCC(c2ccc(Cl)cc2)CC1
58 | CC(C)[C@@H](NC(=O)c1cc2ccccc2s1)C(=O)N1CCC(c2ccc(Cl)cc2)CC1
45 | CC[C@@H](C)[C@@H](NC(=O)c1ccccc1)C(=O)N1CCC(c2ccc(Cl)cc2)CC1
121 | O=C(N[C@@H](C(=O)N1CCC(c2ccc(Cl)cc2)CC1)C1CCCCC1)c1ccccc1
50 | CC[C@@H](NC(=O)Cc1ccccc1)C(=O)N1CCC(c2ccc(Cl)cc2)CC1
30 | CC(C)[C@@H](NC(=O)Cc1ccccc1)C(=O)N1CCC(c2ccc(Cl)cc2)CC1
38 | CC[C@@H](C)[C@@H](NC(=O)Cc1ccccc1)C(=O)N1CCC(c2ccc(Cl)cc2)CC1
85 | CC[C@@H](NC(=O)CCc1ccccc1)C(=O)N1CCC(c2ccc(Cl)cc2)CC1
40 | CC(C)[C@@H](NC(=O)CCc1ccccc1)C(=O)N1CCC(c2ccc(Cl)cc2)CC1
66 | CC[C@@H](C)[C@@H](NC(=O)CCc1ccccc1)C(=O)N1CCC(c2ccc(Cl)cc2)CC1
70 | CC(C)[C@@H](NC(=O)C1CCCC1)C(=O)N1CCC(c2ccc(Cl)cc2)CC1
26 | CC(C)CCC(=O)N[C@@H](C(=O)N1CCC(c2ccc(Cl)cc2)CC1)C(C)C
46 | CC(C)[C@@H](NC(=O)CC1CC1)C(=O)N1CCC(c2ccc(Cl)cc2)CC1

IC50 [nM] | Compound
20 | CC(C)[C@@H](NC(=O)CC1CCCC1)C(=O)N1CCC(c2ccc(Cl)cc2)CC1
8 | CC(C)[C@@H](NC(=O)CC1CCCCC1)C(=O)N1CCC(c2ccc(Cl)cc2)CC1
24 | CC(C)[C@@H](NC(=O)c1cccc(F)c1)C(=O)N1CCC(c2ccc(Cl)cc2)CC1
118 | CC(C)[C@@H](NC(=O)c1ccc(F)cc1)C(=O)N1CCC(c2ccc(Cl)cc2)CC1
14 | CC(C)[C@@H](NC(=O)c1ccc(F)c(F)c1)C(=O)N1CCC(c2ccc(Cl)cc2)CC1
32 | Cc1ccccc1C(=O)N[C@@H](C(=O)N1CCC(c2ccc(Cl)cc2)CC1)C(C)C
25 | Cc1ccc(C(=O)N[C@@H](C(=O)N2CCC(c3ccc(Cl)cc3)CC2)C(C)C)cc1
100 | Cc1cccc(C(=O)N[C@@H](C(=O)N2CCC(c3ccc(Cl)cc3)CC2)C(C)C)c1C
177 | Cc1cccc(C)c1C(=O)N[C@@H](C(=O)N1CCC(c2ccc(Cl)cc2)CC1)C(C)C
80 | CC(C)C(NC(=O)c1ccc2ccccc2c1)C(=O)N1CCC(c2ccc(Cl)cc2)CC1 (stereo not given)
40 | CC(C)C(NC(=O)Cc1ccccc1)C(=O)N1CCC(c2ccc(Cl)cc2)CC1 (stereo not given)
35 | CC(C)C(NC(=O)CCc1ccccc1)C(=O)N1CCC(c2ccc(Cl)cc2)CC1 (stereo not given)
95 | CC(C)[C@@H](NC(=O)CCCc1ccccc1)C(=O)N1CCC(c2ccc(Cl)cc2)CC1
1080 | CC(C)C(NC(=O)OCc1ccccc1)C(=O)N1CCC(c2ccc(Cl)cc2)CC1 (stereo not given)
303 | CC(C)C(NS(=O)(=O)Cc1ccccc1)C(=O)N1CCC(c2ccc(Cl)cc2)CC1 (stereo not given)
616 | CC(C)[C@@H](NC(=O)Nc1ccccc1)C(=O)N1CCC(c2ccc(Cl)cc2)CC1
180 | CC(C)[C@@H](NC(=O)NCc1ccccc1)C(=O)N1CCC(c2ccc(Cl)cc2)CC1
543 | CC(C)[C@@H](NC(=O)NCCc1ccccc1)C(=O)N1CCC(c2ccc(Cl)cc2)CC1
14900 | CC(C)[C@H](NC(=O)c1ccccc1)C(=O)N1CCC(c2ccc(Cl)cc2)CC1
152 | CC[C@@H](NC(=O)CC(C)C)C(=O)N1CCC(c2ccc(Cl)cc2)CC1
32 | CC(C)CC(=O)N[C@@H](C(=O)N1CCC(c2ccc(Cl)cc2)CC1)C(C)C
34 | CC[C@@H](C)[C@@H](NC(=O)CC(C)C)C(=O)N1CCC(c2ccc(Cl)cc2)CC1
121 | CC[C@@H](NC(=O)c1ccccc1)C(=O)N1CCC(c2ccc(Cl)cc2)CC1

IC50 [nM] | Compound
854 | CC(C)C(NC(=O)OCc1ccccc1)C(=O)N1CCC(O)(c2ccc(Cl)cc2)CC1 (stereo not given)
933 | CC(C)C(NC(=O)c1ccccc1)C(=O)N1CCC(O)(c2ccc(F)cc2)CC1 (stereo not given)
172 | CC(C)C(NC(=O)c1ccccc1)C(=O)N1CCC(O)(c2ccc(Br)cc2)CC1 (stereo not given)
185 | CC(C)C(NC(=O)c1ccccc1)C(=O)N1CC=C(c2ccc(Cl)cc2)CC1 (stereo not given)
423 | CC(C)C(NC(=O)c1ccccc1)C(=O)N1CCC(c2ccc(F)cc2)CC1 (stereo not given)
55 | CC(C)C(NC(=O)c1ccccc1)C(=O)N1CCC(c2ccc(Cl)cc2)CC1 (stereo not given)
525 | CC(C)C(NC(=O)c1ccccc1)C(=O)N1CCN(c2ccc(Cl)cc2)CC1 (stereo not given)
375 | CC(C)C(NC(=O)c1ccccc1)C(=O)N1CCN(c2ccc(Cl)c(Cl)c2)CC1 (stereo not given)
388 | CC(C)C(=O)NC(C(=O)N1CCC(c2ccc(Cl)cc2)CC1)C(C)C (stereo not given)
130 | CC(C)CC(NC(=O)c1ccccc1)C(=O)N1CCC(c2ccc(Cl)cc2)CC1 (stereo not given)
259 | CC(C)(C)C(NC(=O)c1ccccc1)C(=O)N1CCC(c2ccc(Cl)cc2)CC1 (stereo not given)
36 | Cc1ccccc1C(=O)NC(C(=O)N1CCC(c2ccc(Cl)cc2)CC1)C(C)C (stereo not given)
88 | Cc1ccccc1C(=O)NC(CC(C)C)C(=O)N1CCC(c2ccc(Cl)cc2)CC1 (stereo not given)
262 | Cc1ccccc1C(=O)NC(C(=O)N1CCC(c2ccc(Cl)cc2)CC1)C(C)(C)C (stereo not given)
2830 | CC(O)C(NC(=O)c1ccccc1)C(=O)N1CCC(O)(c2ccc(Cl)cc2)CC1 (stereo not given)
370 | C/C=C(/NC(=O)c1ccccc1)C(=O)N1CCC(O)(c2ccc(Cl)cc2)CC1
180 | CC(C)C(NC(=O)c1ccccc1)C(=O)N1CCC(O)(c2ccc(Cl)cc2)CC1 (stereo not given)
521 | CCCC(NC(=O)c1ccccc1)C(=O)N1CCC(O)(c2ccc(Cl)cc2)CC1 (stereo not given)
324 | CC(C)CC(NC(=O)c1ccccc1)C(=O)N1CCC(O)(c2ccc(Cl)cc2)CC1 (stereo not given)
539 | CSCCC(NC(=O)c1ccccc1)C(=O)N1CCC(O)(c2ccc(Cl)cc2)CC1 (stereo not given)
120 | CCCC(NC(=O)c1ccccc1)C(=O)N1CCC(c2ccc(Cl)cc2)CC1 (racemic)
152 | CCCC(NC(=O)c1ccccc1C)C(=O)N1CCC(c2ccc(Cl)cc2)CC1 (racemic)
191 | CCCC(NC(=O)c1ccc2ccccc2c1)C(=O)N1CCC(c2ccc(Cl)cc2)CC1 (racemic)

Compound | IC50 [nM]
CC(C)C(NC(=O)Oc1ccccc1)C(=O)N1CCC(c2ccc(Cl)cc2)CC1 (stereo not given) | 265
